From ChEMBL document CHEMBL3865819, “Myrsinane, Premyrsinane, and Cyclomyrsinane Diterpenes from Euphorbia falcata as Potassium Ion Channel Inhibitors with Selective G Protein-Activated Inwardly Rectifying Ion Channel (GIRK) Blocking Effects” (J Nat Prod, 2016)

Tests used:
Type in all cases: cell-based
[1] = target: T1, Kir3.1/Kir3.4 (Homo sapiens) (UniProt P48549+P48544); assay: Inhibition of GTPgammaS-induced activation of GIRK1/4 (unknown origin) expressed in HEK293 cells assessed as decrease in channel current at 1 uM after 2 mins at -40 mV holding potential by automated patch-clamp electrophysiology assay
Summary of the method: (§1)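 Whole-cell automated planar patch clamp on HEK-293 cells stably expressing GIRK1/4 (Kir3.1/3.4). Internal solution carries 0.9 mM GTPγS to activate channels; bath switched from 4 mM K+ to high-K+ (25 mM KCl) external, pH 7.4. Step to 60 mV, ramp to −140 mV, 100 ms at −140 mV, ~0.1 Hz; inward current read at −140 mV. After 3 min control, 1 then 10 μM for ~2 min each; K+-free solution baseline; two to three cells.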

[2] = target: T1, Kir3.1/Kir3.4 (Homo sapiens); assay: Inhibition of GTPgammaS-induced activation of GIRK1/4 (unknown origin) expressed in HEK293 cells assessed as decrease in channel current at 10 uM after 2 mins at -40 mV holding potential by automated patch-clamp electrophysiology assay; summary of the method: as §1
[3] = target: T2, hERG (KCNH2) (Homo sapiens, UniProt Q12809); assay: Inhibition of human ERG expressed in HEK293 cells assessed as decrease in channel current at 3 uM after 3 mins at -80 mV holding potential by automated patch-clamp electrophysiology assay; details: HEK293 cells that express hERG
T2 sequence (Q12809 whole entry): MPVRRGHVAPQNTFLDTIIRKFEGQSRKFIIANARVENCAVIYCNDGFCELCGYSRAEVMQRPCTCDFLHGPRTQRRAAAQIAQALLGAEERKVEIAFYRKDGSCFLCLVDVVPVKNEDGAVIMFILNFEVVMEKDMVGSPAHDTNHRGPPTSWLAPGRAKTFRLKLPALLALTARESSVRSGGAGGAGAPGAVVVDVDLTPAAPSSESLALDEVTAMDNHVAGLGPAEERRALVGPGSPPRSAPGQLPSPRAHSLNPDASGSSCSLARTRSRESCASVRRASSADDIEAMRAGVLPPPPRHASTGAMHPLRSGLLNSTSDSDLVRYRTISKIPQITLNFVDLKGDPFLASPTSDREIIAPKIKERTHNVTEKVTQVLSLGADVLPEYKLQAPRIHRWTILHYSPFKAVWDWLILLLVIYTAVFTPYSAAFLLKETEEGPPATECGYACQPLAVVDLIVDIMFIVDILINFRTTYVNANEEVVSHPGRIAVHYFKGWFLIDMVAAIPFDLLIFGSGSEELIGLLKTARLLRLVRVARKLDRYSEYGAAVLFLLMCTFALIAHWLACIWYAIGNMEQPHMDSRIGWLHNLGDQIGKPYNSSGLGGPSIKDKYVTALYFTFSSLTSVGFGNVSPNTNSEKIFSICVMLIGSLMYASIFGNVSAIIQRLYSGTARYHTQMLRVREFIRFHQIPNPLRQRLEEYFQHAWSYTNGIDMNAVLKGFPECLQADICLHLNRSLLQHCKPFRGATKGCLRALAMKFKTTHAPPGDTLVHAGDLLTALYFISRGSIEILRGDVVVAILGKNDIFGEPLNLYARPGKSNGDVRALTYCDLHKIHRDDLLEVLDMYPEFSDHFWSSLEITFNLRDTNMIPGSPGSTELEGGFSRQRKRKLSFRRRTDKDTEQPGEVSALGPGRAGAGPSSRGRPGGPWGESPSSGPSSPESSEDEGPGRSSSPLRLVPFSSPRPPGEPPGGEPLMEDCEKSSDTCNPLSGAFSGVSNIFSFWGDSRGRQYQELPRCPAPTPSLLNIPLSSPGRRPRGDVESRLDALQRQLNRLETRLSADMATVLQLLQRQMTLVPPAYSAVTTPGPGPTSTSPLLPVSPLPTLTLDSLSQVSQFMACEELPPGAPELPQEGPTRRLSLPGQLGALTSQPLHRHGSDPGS
Summary of the method: (§2)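 HEK-293 cells stably transfected with hERG (Kv11.1), whole-cell automated planar patch clamp. External solution 4 mM KCl, pH 7.4; internal KCl/KF/EGTA, pH 7.2. Protocol: 100 ms −40 mV reference step, 3 s at 20 mV, then 1 s at −40 mV for the outward tail current. After control, 3, 10, 30 μM cumulative, ~3 min each; amitriptyline 10 μM reference, then wash-out; two or three cells; DMSO ≤0.3% final.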

[4] = target: T2, hERG (KCNH2); assay: Inhibition of human ERG expressed in HEK293 cells assessed as decrease in channel current at 10 uM after 3 mins at -80 mV holding potential by automated patch-clamp electrophysiology assay; details: HEK293 cells that express hERG; summary of the method: as §2
[5] = target: T2, hERG (KCNH2); assay: Inhibition of human ERG expressed in HEK293 cells assessed as decrease in channel current at 30 uM after 3 mins at -80 mV holding potential by automated patch-clamp electrophysiology assay; details: HEK293 cells that express hERG; summary of the method: as §2

inhibition [1]	inhibition [2]	SMILES	inhibition at 0.05 h, 3 µM [3]	inhibition at 0.05 h, 10 µM [4]	inhibition at 0.05 h, 30 µM [5]
20%	64%	CCC(=O)O[C@@H]1[C@@H]2[C@@H](OC(C)=O)[C@@]34CO[C@@](C)([C@H](OC(C)=O)[C@@]2(OC(C)=O)C[C@]1(C)OC(=O)c1ccccc1)[C@@H]3[C@@H]1[C@@H](C[C@]1(C)OC(C)=O)[C@@H](OC(=O)C(C)CC)C4=O (stereo not given in full)	16%	31%	52%
19%	54%	CCC(=O)O[C@@H]1[C@@H]2[C@@H](OC(C)=O)[C@@]34CO[C@@](C)([C@H](OC(C)=O)[C@@]2(O)C[C@@H]1C)[C@@H]3[C@@H]1[C@@H](C[C@]1(C)OC(C)=O)[C@@H](OC(=O)c1ccccc1)C4=O	12%	21%	45%
26%	61%	CC(=O)OC[C@@]12[C@H](OC(=O)c3ccccc3)[C@H]3[C@@H](OC(=O)C(C)C)[C@@H](C)C[C@]3(OC(C)=O)C(=O)[C@@]3(C)OC(C)(C)[C@@H](C=C[C@H]1OC(C)=O)[C@H]23	13%	24%	43%
35%	65%	CCC(=O)O[C@@H]1[C@@H]2[C@@H](OC(C)=O)[C@@]34CO[C@@](C)([C@H](OC(C)=O)[C@@]2(OC(C)=O)C[C@]1(C)OC(=O)c1cccnc1)[C@@H]3[C@@H]1[C@@H](C[C@]1(C)OC(C)=O)[C@@H](OC(=O)C(C)C)C4=O	11%	22%	42%
18%	37%	CC(=O)OC1O[C@@]2(C)[C@H](OC(=O)c3ccccc3)[C@@]3(OC(C)=O)C[C@H](C)[C@H](OC(=O)C(C)C)[C@@H]3[C@@H](OC(C)=O)[C@@]13[C@H](OC(=O)c1cccnc1)C[C@H]1[C@@H]([C@@H]23)C1(C)C (stereo not given in full)	48%	68%	78%
8%	57%	CC(=O)O[C@@H]1[C@H]2[C@@H](OC(=O)C(C)C)[C@@](C)(OC(=O)c3cccnc3)C[C@]2(OC(C)=O)[C@@H](OC(C)=O)[C@]2(C)OC[C@]13C(=O)[C@H](OC(=O)C(C)C)[C@@H]1C[C@](C)(OC(C)=O)[C@@H]1[C@@H]23	8%	19%	30%
30%	70%	CCC(=O)O[C@@H]1[C@@H]2[C@@H](OC(C)=O)[C@@]34CO[C@@](C)([C@H](OC(C)=O)[C@@]2(OC(C)=O)C[C@H]1C)[C@@H]3[C@@H]1[C@@H](C[C@]1(C)OC(C)=O)[C@@H](OC(=O)C(C)C)C4=O	0%	23%	33%
21%	54%	CC(=O)O[C@@H]1C=C[C@H]2[C@@H]3[C@]1(COC(=O)C(C)C)[C@H](OC(=O)c1ccccc1)[C@H]1[C@@H](OC(=O)C(C)C)[C@@H](C)C[C@]1(O)C(=O)[C@@]3(C)OC2(C)C	20%	33%	46%
23%	69%	CCC(C)C(=O)O[C@H]1C(=O)[C@@]23CO[C@@](C)([C@H](OC(C)=O)[C@@]4(OC(C)=O)C[C@](C)(OC(=O)c5cccnc5)[C@H](OC(=O)C(C)C)[C@@H]4[C@H]2OC(C)=O)[C@@H]3[C@@H]2[C@H]1C[C@]2(C)OC(C)=O (stereo not given in full)	20%	54%	82%
